Screens (PubChem BioAssay)
APP 5'UTR act: APP 5'UTR luciferase reporter activation. hit rate 1% among 190,000. activation, % at 2 µM. SH-SY5Y APP 5'UTR luciferase reporter, luminescence; zero percent = DMSO vehicle wells;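 active means activation above a set limit, based on mean plus 3 SD of controls, cut at about 140% in these data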
NF-kB expr up: raises NF-kB expression in human neuronal cells; fold change at 12.5 µM; NF-kB reporter expression; stronger effect = higher value; hit rate 1.6% among 190,000; AID 1239; in the data active means fold change above about 3.3
STAT3 activator: increases IL-6 driven STAT3 reporter signal; U3A cells, IL-6 STAT3-luciferase reporter, luminescence; 100% = signal with IL-6 EC80 alone; activation (% of control), % at 5.6 µM; hit rate 0.91% among 190,000;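 active means activation above the screen-wide mean of compound activation plus 3 SD, cut at about 130% in these data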;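 further: 0% = background luminescence of wells with medium and substrate only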
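Material: STAT1-lacking human U3A cells, STAT3 luciferase reporter | Benchmarks: IL-6-only wells as 100% reference | Probe or stimulus: IL-6 (33 ng/mL) | Timing: Compound 1 h, then IL-6 6 h at 37 °C | Detection: Luminescence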
STAT1 blocker: inhibitors of IFN-gamma induced STAT1 signaling; NIH 3T3 STAT1-luciferase reporter, luminescence; AID 920; hit rate 0.35% among 200,000; inhibition, % at 5.5 µM;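 active means inhibition above a set limit, the mean inhibition across all tested compounds plus 3 SD, cut at about 34% in these data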;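 further: 0% = IFN-gamma with DMSO and 100% = IFN-gamma with 300 µM nifuroxazide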
STAT1 act: STAT1 signaling activation; NIH 3T3 STAT1-luciferase reporter, IFN-gamma, luminescence; 100% = IFN-gamma alone, no compound; activation (% of control), % at 5.5 µM; hit rate 2.6% among 200,000;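 active means activation above the screen-wide mean activation plus 3 SD, cut at about 130% in these data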;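 further: raw ratio to IFN-gamma control signal so 100% means no change and 0% no light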
STAT3 inh: inhibitors of IL-6 induced STAT3 signaling; U3A cells, IL-6 STAT3-luciferase reporter, luminescence; host cell line lacks STAT1; inhibition, % at 5.5 µM; hit rate 0.89% among 190,000; AID 862;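 active means inhibition above the mean inhibition across all screened compounds plus 3 SD, cut at about 44% in these data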;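 further: 0% = DMSO only wells and 100% = 100 µM nifuroxazide control wells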
Active calls of the source: *; x = no result given; ! = repeats disagree. An excerpt weighted towards active compounds, which were near 5.1% of everything screened.

SMILES	APP 5'UTR act	NF-kB expr up	STAT3 activator	STAT1 blocker	STAT1 act	STAT3 inh
C/C(=N\Nc1ncc(Cl)cc1Cl)c1ccccn1	-70.2	0.44	23.3	68.6*	35.8	93.8*
Cc1ccsc1/C=N/Nc1nc2ccccc2s1	231.9*	10.7*	144.3*	-82.2	180.9*	-58.9
Cc1c(=O)n(OCc2ccccc2F)c2ccccc2[n+]1[O-]	-17.9	5.19*	88.8	3.7	96.6	17.7
O=C(NCCc1c[nH]c2ccccc12)c1cnc2sccn2c1=O	24.4	1.49	134.5*	-30.2	127.3	-30.6
Cc1ccc(/C=C/C(=O)c2ccc(C)cc2)cc1	33.5	1.6	96.1	-15.4	112.1	7.8
CCOC(=O)c1c(NC(=O)COC)sc(C(C)=O)c1C	-3.9	1.21	94.9	1.8	98.2	8.2
CCCCNC(=O)COC(=O)c1cc(C)oc1C	3.0	0.98	98.8	-1.5	98.3	6.2
CCNc1nc(N2CCCC2)nc(N2CCCC2)n1	0.8	1.23	113.8	15.7	85.7	-13.5
O=C(O)C(=O)/C(=C\c1cccc2ccccc12)c1ccc2ccccc2n1	-0.4	1.1	125.6	8.3	90.8	-29.2
Nc1nnc(SCC(=O)c2cccc([N+](=O)[O-])c2)s1	10.6	1.29	105.8	5.2	94.1	-3.4
Cc1ccc(C(=O)NC(=S)NCC2CCCO2)cc1[N+](=O)[O-] (stereo unspecified)	-10.1	1.06	102.0	1.8	98.5	7.1
COc1ccc(C)cc1NC(=O)C(c1ccccc1)N1CCNC(=O)C1 (stereo unspecified)	9.5	1.16	94.9	2.3	97.7	10.5
COc1ccc(N(CC(=O)NCCC2=CCCCC2)S(=O)(=O)c2ccc(C)cc2)cc1OC	-9.9	0.92	105.7	-5.9	104.1	-5.5
CN1C(=O)SC(Nc2ccccc2)C1=O (stereo unspecified)	11.7	1.11	106.0	-4.2	105.5	-3.8
CCOC(=O)C1=C(NC(=S)NC(=O)c2ccccc2)c2ccccc2CC1(C)CC (stereo unspecified)	-15.8	0.57	117.2	8.6	92.4	-14.5
Cc1ccc(NC(=O)N2CCN(Cc3ccc4c(c3)OCO4)CC2)cc1	-1.1	0.98	96.6	-3.0	102.8	10.6
CS(=O)(=O)NCCCCCCNS(C)(=O)=O	17.9	1.02	102.2	-7.0	106.8	6.0
Cc1cccc(-c2ncc(CN3CCCC(CO)(Cc4ccccc4C)C3)cn2)c1 (stereo unspecified)	-4.5	0.99	109.7	-15.2	112.2	-6.6
O=C(NCCc1ccccc1)C1(c2ccccc2)CC1(Cl)Cl (stereo unspecified)	1.9	3.44*	101.9	5.0	95.5	3.8
COCCNC(=S)N/N=C(\C)c1ccccc1O	-78.6	15.2*	102.7	-1.9	101.7	1.6
CCN(CC)c1ccc(-c2nn3c(-c4ccccc4OC)nnc3s2)cc1	-93.9	1.72	136.3*	-19.1	117.5	-38.3
COc1ccc(C)cc1C1=Nc2ccccc2C1(C)C	-0.5	1.02	95.0	11.2	90.2	8.7
COc1cc(/C=N/NC(=S)Nc2cccc(C(=O)O)c2)ccc1O	-11.5	1.24	16.3	70.8*	36.1	96.9*
CCOC(=O)c1ccc(CC2S/C(=C(\C#N)C(C)=O)NC2=O)cc1 (stereo unspecified)	-11.8	3.48*	109.3	-1.9	103.2	-11.3
COc1ccc2nc(NC(=O)CSc3nnc(-c4ccoc4C)n3C)sc2c1	49.2	2.35	88.8	-33.2	130.3*	16.9
SMILES	APP 5'UTR act	NF-kB expr up	STAT3 activator	STAT1 blocker	STAT1 act	STAT3 inh
Cc1sc(NC(=S)NC(=O)CCc2ccccc2)c(C(N)=O)c1C	-94.7	1.02	155.7*	-15.0	113.4	-61.7
COc1ccc(CCNC(=O)COc2nncc3ccccc23)cc1	0.6	1.01	102.9	-3.4	100.7	-2.0
Cc1ccc(NC(=O)c2ccc(Cl)nc2)cc1	-2.9	2.18	120.4	-31.9	130.6*	-24.2
O=C(c1ccc(Cl)c(Cl)c1)N1CCC(=O)N(C(COCc2ccccc2)Cc2ccccc2)CC1 (stereo unspecified)	14.9	0.6	108.3	-0.9	100.8	-12.8
CCOC(=O)c1ccc(Nc2ccc(-c3ccc(OC)c(OC)c3)nn2)cc1	-12.6	0.58	88.4	8.0	92.6	15.7
CCCCn1c(N)c(N(CCOC)C(=O)COc2ccc(Cl)cc2)c(=O)[nH]c1=O	5.9	0.93	105.9	-5.2	104.3	-4.9
CC(=O)c1sc(NC(=O)c2cccc(C)c2)nc1C	123.9	5.55*	82.7	-35.1	131.0*	22.0
CN1CCN(CC(=O)N(C)c2nc(-c3ccccc3)cs2)CC1	105.5	1.43	110.6	-36.3	133.8*	-9.0
COc1cc(C(=O)N2CCN(C(=O)c3ccco3)CC2)c([N+](=O)[O-])cc1OC	15.5	1.06	94.3	-8.2	104.4	11.4
O=c1c(-c2cnn(-c3ccccc3)c2)coc2cc(O)ccc12	140.0*	3.69*	94.5	-38.3	132.5*	11.3
CCn1cc(Cl)c(C(=O)N2N=C(c3ccc4ccccc4c3)CC2c2ccccc2O)n1 (stereo unspecified)	-3.9	1.18	102.2	0.0	100.2	-4.4
CCN(CC)C(=O)CS(=O)(=O)CC(=O)Nc1cc(OCCOC)c(Cl)cc1Cl	6.6	0.92	100.6	4.4	94.5	4.4
CCOC(=O)/C(=C\c1ccc(OC(F)F)cc1)C1=Nn2c(nnc2-c2ccc(Cl)cc2)SC1	-34.4	8.31*	97.5	5.0	95.5	5.2
O=C1CCC2S/C(=C/Nc3ccc(C(F)(F)F)cc3)C(=O)N12 (stereo unspecified)	-71.9	0.28	34.8	66.5*	37.6	78.5*
CC(=O)Nc1nc(Cn2nnc(-c3ccc4c(c3)OCO4)n2)nc(N(C)C)n1	-16.3	0.98	89.7	-3.4	101.2	17.7
COc1ccc(C(=O)NNC(=O)c2ccccn2)cc1	125.2	0.38	18.2	91.8*	18.3	99.1*
CCOC(=O)c1ccc(N/C=C/C(=O)C(C)(C)C)cc1	98.5	4.23*	88.3	-40.0	135.7*	18.8
Nc1ccccc1-c1nc2ccccc2s1	119.0	2.41	132.3	-47.4	143.7*	-34.7
C/C(=N\Nc1cccc2cccnc12)c1ccccn1	271.6*	0.97	48.1	41.3*	60.5	68.1*
Cc1oc2cc(O)ccc2c(=O)c1-c1cnn(-c2ccccc2)c1	20.4	2.01	80.2	7.7	92.9	24.9
CCOc1ccc(NC(=S)Nc2cc(C)[nH]n2)cc1	14.9	x	106.5	-33.9	131.7*	-1.1
Cc1ccc(-c2nc3nc4ccccc4nc3n2Cc2ccco2)cc1	181.2*	2.65	75.0	-27.1	124.0	35.1
CCOC(=O)C(=O)Nc1ccc([N+](=O)[O-])cc1OC	1.5	1.31	94.5	1.0	99.1	10.2
COc1ccc(-c2cn3cc(Cl)ccc3n2)cc1OC	64.9	1.97	131.5	-29.7	127.2	-31.7
CC1CC(C)(C)NC(=S)N1CCCC(=O)Nc1ccc2c(c1)OCCO2 (stereo unspecified)	61.5	1.24	96.6	-41.7	137.1*	10.5
